Measurements taken from the EternaBench riboswitch data.

Test system: MS2 coat protein
Test: apparent Kd, MS2 coat protein; higher = weaker binding; RNA-MaP array; FMN 200 µM where present
Method in brief: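 Green signal was scaled to red-channel RNA signal and control-cluster median Fmax, and the apparent Kd was taken as the median of filtered per-cluster binding-curve fits. The binding series used SNAP-549-labelled MS2 coat protein from 0.7 or 1.5 nM, doubling to 3 µM, on designs transcribed by stalled E. coli RNA polymerase on Illumina sequencing-chip clusters. Each series ran without and then with constant ligand in 100 mM Tris-HCl pH 7.5, 80 mM KCl, 4 mM MgCl2, BSA, DTT, yeast tRNA and Tween-20.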

[1] = designed as: OFF switch for flavin mononucleotide, no ligand
[2] = ligand present: flavin mononucleotide, designed as: OFF switch for flavin mononucleotide
[3] = designed as: ON switch for flavin mononucleotide, no ligand
[4] = ligand present: flavin mononucleotide, designed as: ON switch for flavin mononucleotide

| Sequence | apparent Kd [1] | apparent Kd [2] | apparent Kd [3] | apparent Kd [4] |
| --- | --- | --- | --- | --- |
| GUACAGAGGGAGAAGGGCUAGGAGGUCCAGCUUAUGUGUGUUGCAACAUGAGGAUCACCCAUGUAGCAGGAUAUCCCUCGUACA | 40.2 nM | 257 nM |  |  |
| GGUCGAAAGUAAGGAUAUGCCUAGGAAACCUAGGCAGAAGGUACAUGAGGAUCACCCAUGUUAACGCAAAGCGAAUAAACGACC | 18.6 nM | 27.4 nM |  |  |
| UUCAUGUGAGGAUAUGCGGCGCCAGGCGAGCCUGGCACUGAGCAGAAGGCACAUGAGGAUCACCCAUGUGCUCC | 33.5 nM | 73.5 nM |  |  |
| CCGUUACAUGAGGAUCACCCAUGUGAGGAUAUCGAUGUAACUAGCAGCGUGCGGGACUCGAGAAGGCACUUGGC | 104 nM | 75.2 nM |  |  |
| GUCAUCAAUGAAGGAUAUCUAUGUCCAACAUGAGGAUCACCCAUGUUGAGGAUUACCUAUGUGUAGGAGAAGGUCAAUAUAACU |  |  | 8.01 nM | 6.91 nM |
| UGAUAGGACACAGGAUAUACGUCCUAGAGAUACUAGGAAAGUUUCCUCACAUGAGGAUCACCCAUGUAGAAGGGUGUCCUAUCU | 9.93 nM | 222 nM |  |  |
| GUAGAGUAAGGAUAUGCAGAAUAGGAUAGAAUGGAUAGAAUGCAGAAGGUACAUGAGGAUCACCCAUGUAAUGU | 19.8 nM | 21.6 nM |  |  |
| UUUUUGUGAGGAUAUCAGUAGUAAAUAAAUAAAAUUACUACUGAGAAGGCACAUGAGGAUCACCCAUGUUCCUU | 13.7 nM | 33.4 nM |  |  |
| GGUUAUUGCAAGGAUAUGCUUUUUUUUUAUAUUGCAGAAGGUGCAACAUGAGGAUCACCCAUGUUGGAGGGUUU | 24.5 nM | 42.9 nM |  |  |
| GGACGGAAAGUGAGGAUAUGCUCUACCUCGGUAGAGCAGAAGGCACAUGAGGAUCACCCAUGUGAUUACUGUUC | 25.5 nM | 184 nM |  |  |
| CUAGCUAUCGGAGGAUAUUCAUACCGGAAACGGACAUGAGGAUCACCCAUGUGCCGAAAGGCUUGGGAGAAGGCCGAUAGCUAG |  |  | 272 nM | 20.6 nM |
| UGGUACUAGGGAGGAUAUGGGAAGAUACAUGAGGAUCACCCAUGUUUAAGAAUGCCGAGAGGCCACUAGAAGGCCCUAGUACCU |  |  | 244 nM | 12.4 nM |
| UAAGAUUAUGUAGGAUAUGGUUAUCUAUGUCUAGUUACUAGACAUAGAUAACCAGAAGGACAUGAGGAUCACCCAUGUUGAAUG | 10.3 nM | 44.4 nM |  |  |
| GGGUACAUCGGAGGAUAUCAUGUAAAUACAUGAGGAUCACCCAUGUCGAUGGAUACAUCGGAGAUUGAGAAGGCCGAUGUACCG |  |  | 13 nM | 5.34 nM |
| AUCUCGUCAGGAUAUCCUAGUAAUUGUUUCAUAUUUACGAUGGAGAAGGGACAUGAGGAUCACCCAUGUUGGUC | 64.4 nM | 144 nM |  |  |
| AUCAGCUCGUCAGGAUAUACGUCACUGCGUCAGCAGUAUGGUAAGAUCACAUGAGGAUCACCCAUGUAGAAGGGACGAGCUGAU | 62.2 nM | 663 nM |  |  |
| UUUGUUUUGCAAGGAUAUGUUUAAUUUUAUUUUCCUUACACAUGAGGAUCACCCAUGUUAUACUUACAGAAGGUGCGUAAUUUG | 158 nM | 151 nM |  |  |
| GCAAAGCCUGACAUGAGGAUCACCCAUGUUAGAUUGUUAUGUCAGGAUAUUGUCUAGACCCUAGACAAGAAGGGAUGCUUUGCU |  |  | 371 nM | 26.9 nM |
| CCCUCGUAGUAGAAGGGCGGCCGAAAUCUGCACGCAGGAUAUACAUGAGGAUCACCCAUGUACUGAGCUGAAGAGCACUUGGAA | 15.1 nM | 14.5 nM |  |  |
| AAUUUAAUACAUGAGGAUCACCCAUGUAAUACUUGUAAGAUCAAGGAUAUCAGCUCGAAUAGAGCUGAGAAGGUGAUCACAUGU |  |  | 75.9 nM | 227 nM |
| AAGAUGCGGAUAGGAUAUGGAAAUAAAUAAAGACCAGAAGGAUUGGUCACACAACAUGAGGAUCACCCAUGUGUGUGUUGUGAA | 13.9 nM | 10.6 nM |  |  |

| Sequence | apparent Kd [1] | apparent Kd [2] | apparent Kd [3] | apparent Kd [4] |
| --- | --- | --- | --- | --- |
| CUAGACAUAUCAGGAUAUCAUCGCGUGGAUUAACCCUGUGAUUACAUGAGGAUCACCCAUGUGCUUGAGAAGGGAUUACUAUUU | 35.7 nM | 145 nM |  |  |
| UGCUACUAGGGAGGAUAUGGGAAGAUACAUGAGGAUCACCCAUGUUUAAGAAUGCCGAGAGGCAACUAGAAGGCCCUAGUACCU |  |  | 401 nM | 22.1 nM |
| GGAGCACGCACAGGAUAUCCGGCGGCGCUCGUCGGAGAAGGGUGACAUGAGGAUCACCCAUGUACGUGCAACCCAGUUUGAGAG |  |  | 122 nM | 44.8 nM |
| UGGUACAUGGGAGGAUAUGGGUUGAUAACAUGAGGAUCACCCAUGUUAAAUAUCCCGAGAGGGAACUAGAAGGCCCAUGUACCU |  |  | 643 nM | 46 nM |
| CCGAAACCUCAGAAGGACCACAUGAGGAUCACCCAUGUCAAGCAAAACGGUAGGAUAUGAGGGAAAUGUCGAUAUACCCGACAG |  |  | 7.9 nM | 4.72 nM |
| AACUCGUCAGGAUAUGCGCGCAGUUACUACGCUUCGCAAUUGCAGAAGGGACAUGAGGAUCACCCAUGUAGGUC | 46.9 nM | 48 nM |  |  |
| GUAGCAUGCAGCGAGGAUAUUCAUAUUAAAACAUGAGGAUCACCCAUGUAGGCCAAAAGGCCUUGGGAGAAGGCGCACAUGCUAC |  |  | 777 nM | 43.2 nM |
| GUCAUGUGAGGAUAUGUAUUGCGCAUGCCGAAAACAUGGCGGCAGAAGGCACAUGAGGAUCACCCAUGUGGGUU | 62.7 nM | 34.4 nM |  |  |
| GCUGGACAAGGAUAUACAUAACGUGCUUCGGCACGAGAUCUACAUGAGGAUCACCCAUGUAGAAGGUGUCCAGC | 14.8 nM | 29.2 nM |  |  |
| UUGGACGUCGUAGGAUAUGUAGGAUAUUCCUACAUGAGGAUCACCCAUGUUGACAUGGAAUAAGGACAGAAGGACGAUGUCCAU |  |  | 23.4 nM | 5.28 nM |
| AUUUAACAUGAGGAUCACCCAUGUGAGGAUAUGUCCAUUUUAAACAAAUAGGAUAUGGACAGAAGGCACACCGG | 162 nM | 366 nM |  |  |
| AGUGACGACGAGGAUAUUCCGGUAGCCUACUAAGAAGAAGGUGUCACAUGAGGAUCACCCAUGUUUAGUUUCGC | 141 nM | 68.7 nM |  |  |
| UAGGAGUCAGGAUAUGCGAGAGAUUGAAGUAUGGGAUGUGAGCAGAAGGGACAUGAGGAUCACCCAUGUAUGGA | 167 nM | 150 nM |  |  |
| CUGUUAUUGAUCCAUUUUUUCAACAUGAGGAUCACCCAUGUGCAGGAUAUCGUGAUUAUUAUCAACGAGAAGGGCAGAUUCACG | 74 nM | 178 nM |  |  |
| UGUAUGUAGGCAGGAUAUACAUGAAUAUAUAUGAUGUAGUAUGAUGUAACAUGAGGAUCACCCAUGUAGAAGGGCCAGUGUAUG | 77.8 nM | 129 nM |  |  |
| AAGUUUGUACGAGGAUAUCAGUUGUAUCUAAAUUCAACAUGAGGAUCACCCAUGUUGCAAUGGAGUGAGAAGGCGUGUGGGCAA |  |  | 31.3 nM | 22.8 nM |
| AAACCACAUGAGGAUCACCCAUGUGAGGAUAUGAUACUAUGUACUUCGGUACAUAGUAUCAGAAGGCAUGUGGA | 180 nM | 130 nM |  |  |
| AGCAACAUGAGGAUCACCCAUGUUGGUUCGAAAACGGACUCACAGGAUAUGCGGCGUAAUCGCUCGCAGAAGGGUGCGUCCUCA |  |  | 14.1 nM | 25.6 nM |
| CGAUUGACGUAGAAGGGACUUAAGGGACAAAGCAUGCGAACGGACGGACAUGAGGAUCACCCAUGUCAGGAUAUACGUUCAUUU | 5.27 nM | 6 nM |  |  |
| AGGUGACAUGAGGAUCACCCAUGUCAGGAUAUAUACACUGCCGGCGUGACGCCGGCAGAUAGAAGGGACAAAAU | 15.9 nM | 18.4 nM |  |  |
| AUAAUUUUAUAUAUCAUUUUAAUCAGAAGGCAUAACAUGAGGAUCACCCAUGUAAAUUAAUGUUAUGAGGAUAUGAUUUGGUUA | 26.1 nM | 147 nM |  |  |
